Test results taken from ChEMBL document CHEMBL2417539, “1-substituted (Dibenzo[b,d]thiophen-4-yl)-2-morpholino-4H-chromen-4-ones endowed with dual DNA-PK/PI3-K inhibitory activity” (J Med Chem, 2013).
Values after ≈ are worked out from the molar mass of the structure shown.

Tests used:
[1] = Lipophilicity, log D of the compound; type: physicochemical; conditions: octanol/water
[2] = biological target: T1, DNA-dependent protein kinase catalytic subunit (Homo sapiens, UniProt P78527); experiment: Inhibition of DNA-PK autophosphorylation at S2056 in human HeLa cells; type: cell-based
[3] = test system: HeLa; experiment: Antiproliferative activity against human HeLa cells assessed as cell survival ratio at 0.5 uM treated 1 hr before 2Gy ionizing radiation measured after 6 to 8 days by DMR clonogenic assay; type: functional
Outline: (§1)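 HeLa cells seeded in 6-well dishes, incubated overnight at 37 °C/5% CO2, pre-treated 1 h with vehicle or inhibitor (0.1 or 0.5 μM), then given 2 Gy X-ray IR and held overnight. Medium then replaced without compound and culture continued 6-8 days. Colonies Giemsa-stained and counted automatically. DMR = % survival (vehicle, 2 Gy) / % survival (compound, 2 Gy).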

[4] = Fraction unbound in human Plasma; type: ADME, cell-free
[5] = biological target: Cytochrome P450 3A4 (Homo sapiens, UniProt P08684); experiment: Inhibition of CYP3A4 (unknown origin); type: ADME
Sequence of Cytochrome P450 3A4 (P08684 whole entry): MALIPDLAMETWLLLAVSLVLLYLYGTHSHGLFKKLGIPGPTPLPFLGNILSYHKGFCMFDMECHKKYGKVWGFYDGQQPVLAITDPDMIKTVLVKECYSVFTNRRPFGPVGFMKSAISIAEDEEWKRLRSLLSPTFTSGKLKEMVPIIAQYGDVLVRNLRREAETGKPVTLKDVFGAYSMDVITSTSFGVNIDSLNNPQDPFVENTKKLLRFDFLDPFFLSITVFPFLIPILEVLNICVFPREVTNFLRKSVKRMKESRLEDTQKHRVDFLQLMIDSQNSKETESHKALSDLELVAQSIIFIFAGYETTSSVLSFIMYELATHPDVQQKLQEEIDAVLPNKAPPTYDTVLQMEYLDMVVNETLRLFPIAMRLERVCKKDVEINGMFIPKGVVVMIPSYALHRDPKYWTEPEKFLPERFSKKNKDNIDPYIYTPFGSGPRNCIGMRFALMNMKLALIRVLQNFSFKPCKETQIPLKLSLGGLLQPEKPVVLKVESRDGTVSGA

[6] = biological target: T2, Cytochrome P450 1A2 (Homo sapiens, UniProt P05177); experiment: Inhibition of CYP1A2 (unknown origin); type: ADME
T2 sequence (P05177 whole entry): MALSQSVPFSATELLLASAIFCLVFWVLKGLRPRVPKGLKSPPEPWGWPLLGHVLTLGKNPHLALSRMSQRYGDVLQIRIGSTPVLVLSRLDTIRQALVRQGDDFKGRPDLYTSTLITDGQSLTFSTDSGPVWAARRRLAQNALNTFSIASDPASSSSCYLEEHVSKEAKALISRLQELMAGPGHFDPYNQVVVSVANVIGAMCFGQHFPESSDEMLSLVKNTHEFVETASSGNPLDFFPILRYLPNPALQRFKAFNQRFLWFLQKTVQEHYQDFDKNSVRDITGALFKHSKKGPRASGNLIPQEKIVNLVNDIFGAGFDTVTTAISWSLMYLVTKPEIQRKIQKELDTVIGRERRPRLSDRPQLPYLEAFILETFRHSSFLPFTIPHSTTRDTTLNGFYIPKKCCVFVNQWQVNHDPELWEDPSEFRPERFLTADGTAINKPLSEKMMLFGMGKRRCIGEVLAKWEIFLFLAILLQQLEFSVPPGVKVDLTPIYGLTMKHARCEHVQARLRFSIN

[7] = biological target: Cytochrome P450 2C9 (Homo sapiens, UniProt P11712); experiment: Inhibition of CYP2C9 (unknown origin); type: ADME
Sequence of Cytochrome P450 2C9 (P11712 whole entry): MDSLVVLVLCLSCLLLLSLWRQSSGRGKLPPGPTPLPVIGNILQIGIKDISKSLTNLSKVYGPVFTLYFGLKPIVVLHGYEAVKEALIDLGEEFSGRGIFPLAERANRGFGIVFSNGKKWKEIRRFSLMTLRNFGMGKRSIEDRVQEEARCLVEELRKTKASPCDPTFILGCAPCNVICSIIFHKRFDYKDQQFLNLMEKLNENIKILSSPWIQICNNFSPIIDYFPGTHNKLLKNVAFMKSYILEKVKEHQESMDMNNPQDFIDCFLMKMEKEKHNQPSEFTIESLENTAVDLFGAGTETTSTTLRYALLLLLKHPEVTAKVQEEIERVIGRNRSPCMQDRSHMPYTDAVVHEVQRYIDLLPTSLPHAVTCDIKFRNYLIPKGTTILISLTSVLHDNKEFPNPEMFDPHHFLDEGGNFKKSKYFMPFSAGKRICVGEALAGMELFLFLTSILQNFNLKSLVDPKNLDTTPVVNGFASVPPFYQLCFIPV

[8] = Aqueous solubility of the compound at pH 7.4; type: physicochemical; conditions: buffer
[9] = test system: HeLa; experiment: Antiproliferative activity against human HeLa cells assessed as cell survival ratio at 0.1 uM treated 1 hr before 2Gy ionizing radiation measured after 6 to 8 days by DMR clonogenic assay; type: functional; outline: as §1
[10] = biological target: Cytochrome P450 2C19 (Homo sapiens, UniProt P33261); experiment: Inhibition of CYP2C19 (unknown origin); type: ADME
Sequence of Cytochrome P450 2C19 (P33261 whole entry): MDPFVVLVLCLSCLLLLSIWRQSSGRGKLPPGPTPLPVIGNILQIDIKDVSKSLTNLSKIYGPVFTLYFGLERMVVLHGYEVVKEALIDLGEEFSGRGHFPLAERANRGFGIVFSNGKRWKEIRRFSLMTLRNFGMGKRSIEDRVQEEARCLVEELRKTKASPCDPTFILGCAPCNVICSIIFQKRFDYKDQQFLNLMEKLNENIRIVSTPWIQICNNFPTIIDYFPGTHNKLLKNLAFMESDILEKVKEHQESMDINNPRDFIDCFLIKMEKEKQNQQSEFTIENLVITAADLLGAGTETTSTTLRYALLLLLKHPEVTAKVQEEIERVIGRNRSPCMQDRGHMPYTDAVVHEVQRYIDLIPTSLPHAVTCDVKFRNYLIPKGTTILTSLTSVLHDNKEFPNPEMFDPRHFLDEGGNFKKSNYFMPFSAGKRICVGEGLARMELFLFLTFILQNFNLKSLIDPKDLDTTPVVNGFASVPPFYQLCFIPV

[11] = biological target: T1, DNA-dependent protein kinase catalytic subunit; experiment: Inhibition of human DNA-PK using GST-tagged p53N66 as substrate after 1 hr by ELISA-based chemiluminiscence assay
[12] = biological target: Cytochrome P450 2D6 (Homo sapiens, UniProt P10635); experiment: Inhibition of CYP2D6 (unknown origin); type: ADME
Sequence of Cytochrome P450 2D6 (P10635 whole entry): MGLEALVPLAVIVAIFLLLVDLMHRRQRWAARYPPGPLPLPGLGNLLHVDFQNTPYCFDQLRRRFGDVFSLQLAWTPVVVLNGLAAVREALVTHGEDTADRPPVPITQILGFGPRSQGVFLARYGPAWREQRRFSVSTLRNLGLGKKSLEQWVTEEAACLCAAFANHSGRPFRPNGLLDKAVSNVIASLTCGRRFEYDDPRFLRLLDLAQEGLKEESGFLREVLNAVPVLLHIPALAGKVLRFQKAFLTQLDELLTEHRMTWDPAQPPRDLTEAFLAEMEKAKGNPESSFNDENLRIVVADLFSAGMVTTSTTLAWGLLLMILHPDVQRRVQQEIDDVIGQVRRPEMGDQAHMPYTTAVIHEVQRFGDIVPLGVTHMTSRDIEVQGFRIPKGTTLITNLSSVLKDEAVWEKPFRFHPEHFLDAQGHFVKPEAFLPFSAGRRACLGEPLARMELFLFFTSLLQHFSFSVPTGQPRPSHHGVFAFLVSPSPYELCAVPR

[13] = biological target: Voltage-gated inwardly rectifying potassium channel KCNH2 (Homo sapiens, UniProt Q12809); experiment: Inhibition of human ERG expressed in cisapride treated CHO cells by Ion Works assay
Sequence of Voltage-gated inwardly rectifying potassium channel KCNH2 (Q12809 whole entry, canonical isoform): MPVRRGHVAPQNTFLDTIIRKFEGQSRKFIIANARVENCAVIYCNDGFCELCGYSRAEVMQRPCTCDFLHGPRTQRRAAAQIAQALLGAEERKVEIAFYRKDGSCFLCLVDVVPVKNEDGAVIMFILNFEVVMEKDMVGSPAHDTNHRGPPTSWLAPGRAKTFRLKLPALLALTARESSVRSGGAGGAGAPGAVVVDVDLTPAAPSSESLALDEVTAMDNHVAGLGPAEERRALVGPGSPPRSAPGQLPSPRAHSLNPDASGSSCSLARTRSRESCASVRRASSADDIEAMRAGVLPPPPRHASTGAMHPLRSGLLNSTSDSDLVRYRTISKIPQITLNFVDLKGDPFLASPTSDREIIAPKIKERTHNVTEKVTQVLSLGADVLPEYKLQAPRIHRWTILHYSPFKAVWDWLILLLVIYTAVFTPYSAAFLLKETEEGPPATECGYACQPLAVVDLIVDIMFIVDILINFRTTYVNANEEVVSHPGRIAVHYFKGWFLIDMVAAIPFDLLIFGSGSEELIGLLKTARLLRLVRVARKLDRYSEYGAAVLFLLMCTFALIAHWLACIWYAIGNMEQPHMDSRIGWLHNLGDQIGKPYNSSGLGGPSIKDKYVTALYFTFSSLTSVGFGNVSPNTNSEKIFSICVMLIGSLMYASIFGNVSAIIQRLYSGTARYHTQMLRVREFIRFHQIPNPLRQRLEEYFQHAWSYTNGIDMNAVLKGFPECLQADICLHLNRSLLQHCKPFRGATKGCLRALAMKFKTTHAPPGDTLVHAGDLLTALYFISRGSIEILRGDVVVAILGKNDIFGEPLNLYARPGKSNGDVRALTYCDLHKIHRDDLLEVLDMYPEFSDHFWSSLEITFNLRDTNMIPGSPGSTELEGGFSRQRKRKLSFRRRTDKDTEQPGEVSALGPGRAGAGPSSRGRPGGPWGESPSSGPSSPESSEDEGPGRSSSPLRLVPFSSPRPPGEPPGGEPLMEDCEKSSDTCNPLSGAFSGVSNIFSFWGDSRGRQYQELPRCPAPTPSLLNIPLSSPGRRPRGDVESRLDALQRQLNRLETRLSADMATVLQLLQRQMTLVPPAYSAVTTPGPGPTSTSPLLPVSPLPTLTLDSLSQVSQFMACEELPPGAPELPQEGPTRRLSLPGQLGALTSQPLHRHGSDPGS

[14] = biological target: Phosphatidylinositol 4,5-bisphosphate 3-kinase catalytic subunit beta isoform (Homo sapiens, UniProt P42338); experiment: Inhibition of PI-3K beta (unknown origin)
[15] = biological target: Serine-protein kinase ATM (Homo sapiens, UniProt Q13315); experiment: Inhibition of ATM (unknown origin)
[16] = biological target: Serine/threonine-protein kinase mTOR (Homo sapiens, UniProt P42345); experiment: Inhibition of mTOR (unknown origin)
[17] = biological target: T1, DNA-dependent protein kinase catalytic subunit; experiment: Inhibition of DNA-PK (unknown origin)
[18] = biological target: Serine/threonine-protein kinase ATR (Homo sapiens, UniProt Q13535); experiment: Inhibition of ATR (unknown origin)
[19] = biological target: T3, Phosphatidylinositol 4,5-bisphosphate 3-kinase catalytic subunit delta isoform (Homo sapiens, UniProt O00329); experiment: Inhibition of PI-3K delta (unknown origin)
T3 sequence (O00329 whole entry): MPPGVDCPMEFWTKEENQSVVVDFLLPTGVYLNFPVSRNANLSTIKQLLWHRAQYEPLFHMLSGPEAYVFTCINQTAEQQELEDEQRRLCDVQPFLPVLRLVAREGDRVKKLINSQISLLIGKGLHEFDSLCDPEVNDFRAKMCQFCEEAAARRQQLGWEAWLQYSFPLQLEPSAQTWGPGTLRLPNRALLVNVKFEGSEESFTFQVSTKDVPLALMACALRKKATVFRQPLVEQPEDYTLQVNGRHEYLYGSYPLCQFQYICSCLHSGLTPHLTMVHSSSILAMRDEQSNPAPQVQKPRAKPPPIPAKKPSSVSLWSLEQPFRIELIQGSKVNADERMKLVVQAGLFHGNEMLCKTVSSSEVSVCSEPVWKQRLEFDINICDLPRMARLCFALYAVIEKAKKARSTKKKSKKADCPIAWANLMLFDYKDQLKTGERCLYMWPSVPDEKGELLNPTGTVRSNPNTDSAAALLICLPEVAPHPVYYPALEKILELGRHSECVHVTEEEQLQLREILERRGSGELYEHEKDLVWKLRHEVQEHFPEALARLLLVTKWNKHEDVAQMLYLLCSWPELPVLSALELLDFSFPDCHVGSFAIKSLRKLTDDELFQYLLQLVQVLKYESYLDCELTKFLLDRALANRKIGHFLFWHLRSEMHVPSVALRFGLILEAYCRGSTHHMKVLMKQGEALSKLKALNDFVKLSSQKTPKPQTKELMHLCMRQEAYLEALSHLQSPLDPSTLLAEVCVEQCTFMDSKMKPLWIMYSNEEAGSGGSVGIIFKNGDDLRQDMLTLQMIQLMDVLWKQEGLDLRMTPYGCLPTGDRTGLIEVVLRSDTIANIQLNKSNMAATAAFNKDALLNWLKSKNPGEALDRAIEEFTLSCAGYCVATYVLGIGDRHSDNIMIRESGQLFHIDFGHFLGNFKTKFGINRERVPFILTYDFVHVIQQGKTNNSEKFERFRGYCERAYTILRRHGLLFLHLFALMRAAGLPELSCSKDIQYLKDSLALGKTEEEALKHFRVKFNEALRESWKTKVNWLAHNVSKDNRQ

[20] = biological target: Phosphatidylinositol 4,5-bisphosphate 3-kinase catalytic subunit gamma isoform (Homo sapiens, UniProt P48736); experiment: Inhibition of PI-3K gamma (unknown origin)
Sequence of Phosphatidylinositol 4,5-bisphosphate 3-kinase catalytic subunit gamma isoform (P48736 whole entry, canonical isoform): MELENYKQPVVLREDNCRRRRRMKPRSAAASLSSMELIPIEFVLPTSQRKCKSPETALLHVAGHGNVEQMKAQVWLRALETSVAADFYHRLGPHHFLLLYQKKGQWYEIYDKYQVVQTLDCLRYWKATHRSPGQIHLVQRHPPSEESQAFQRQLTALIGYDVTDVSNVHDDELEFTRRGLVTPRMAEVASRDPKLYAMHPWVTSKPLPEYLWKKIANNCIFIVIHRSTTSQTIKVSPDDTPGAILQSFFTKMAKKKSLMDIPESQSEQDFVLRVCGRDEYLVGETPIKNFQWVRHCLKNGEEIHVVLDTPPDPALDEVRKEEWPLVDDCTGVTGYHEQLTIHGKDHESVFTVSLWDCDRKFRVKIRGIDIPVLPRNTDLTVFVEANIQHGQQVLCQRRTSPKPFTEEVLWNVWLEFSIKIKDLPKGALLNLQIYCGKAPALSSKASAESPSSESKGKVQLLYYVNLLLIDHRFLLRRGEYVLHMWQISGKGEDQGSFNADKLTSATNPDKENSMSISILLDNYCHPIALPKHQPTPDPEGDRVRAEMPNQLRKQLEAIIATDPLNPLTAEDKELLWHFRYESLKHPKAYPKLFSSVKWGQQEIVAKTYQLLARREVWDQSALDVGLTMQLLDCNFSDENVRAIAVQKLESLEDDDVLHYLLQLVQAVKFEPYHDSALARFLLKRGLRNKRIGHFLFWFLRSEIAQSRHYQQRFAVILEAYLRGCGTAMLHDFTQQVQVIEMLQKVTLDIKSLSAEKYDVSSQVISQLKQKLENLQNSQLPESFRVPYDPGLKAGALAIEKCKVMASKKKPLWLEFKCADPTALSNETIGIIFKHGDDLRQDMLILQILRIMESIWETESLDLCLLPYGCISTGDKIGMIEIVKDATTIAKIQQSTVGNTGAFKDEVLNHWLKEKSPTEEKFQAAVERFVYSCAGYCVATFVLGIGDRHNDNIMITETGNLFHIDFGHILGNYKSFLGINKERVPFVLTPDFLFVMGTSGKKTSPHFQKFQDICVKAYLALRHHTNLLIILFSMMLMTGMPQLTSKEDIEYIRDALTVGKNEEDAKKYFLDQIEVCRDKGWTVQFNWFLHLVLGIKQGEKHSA

[21] = biological target: Aurora kinase B (Homo sapiens) (UniProt Q96GD4); experiment: Inhibition of Aurora kinase B (unknown origin); conditions: concentration not given here
Sequence of Aurora kinase B (Homo sapiens) (Q96GD4 whole entry): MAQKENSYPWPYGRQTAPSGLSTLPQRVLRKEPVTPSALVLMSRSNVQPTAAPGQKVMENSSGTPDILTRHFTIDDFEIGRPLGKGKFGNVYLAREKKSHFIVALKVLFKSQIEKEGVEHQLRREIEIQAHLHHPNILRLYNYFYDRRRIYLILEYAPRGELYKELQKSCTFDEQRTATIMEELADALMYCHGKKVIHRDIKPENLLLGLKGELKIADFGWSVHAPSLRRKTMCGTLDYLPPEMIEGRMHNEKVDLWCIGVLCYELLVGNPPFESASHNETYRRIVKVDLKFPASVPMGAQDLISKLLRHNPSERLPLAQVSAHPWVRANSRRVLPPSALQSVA

[22] = test system: HeLa; experiment: Antiproliferative activity against human HeLa cells assessed as cell viability after 6 to 8 days by DMR clonogenic assay; type: cell-based
[23] = biological target: Phosphatidylinositol 4,5-bisphosphate 3-kinase catalytic subunit alpha isoform (Homo sapiens, UniProt P42336); experiment: Inhibition of PI-3K alpha (unknown origin)

Row | IC50 [11] | SMILES | Ratio [3] | Ratio [9] | further results
1 | 12 nM | CN1CCN(CC(=O)Nc2ccc(-c3cccc4c(=O)cc(N5CCOCC5)oc34)c3sc4ccccc4c23)CC1 | 7.4 | 2.4 | logD [1]: 3; EC50 [2]: 426 nM; fraction unbound [4]: 0.036; IC50 [5]: > 10 µM; IC50 [6]: > 10 µM; IC50 [7]: > 10 µM; solubility [8]: 5 µM (≈ 2.84 µg/mL); IC50 [10]: > 10 µM; IC50 [12]: > 10 µM; IC50 [13]: > 10 µM
2 | 2 nM | CC(=O)N1CCN(CCOc2ccc(-c3cccc4c(=O)cc(N5CCOCC5)oc34)c3sc4ccccc4c23)CC1 |  |  | EC50 [2]: 166 nM; fraction unbound [4]: 0.0049
3 | 42 nM | O=c1cc(N2CCOCC2)oc2c(-c3cccc4c3sc3ccccc34)cccc12 | 2.8 | 2.2 | logD [1]: > 4.3; EC50 [2]: 212 nM; IC50 [14]: 16 nM; IC50 [15]: > 10 µM; IC50 [16]: 2400 nM; fraction unbound [4]: 0.0004; IC50 [17]: 40 nM; IC50 [18]: > 10 µM; solubility [8]: < 0.2 µM; IC50 [19]: 30 nM; IC50 [20]: 220 nM; IC50 [13]: 14 µM
4 | 5 nM | O=C(CN1CCN(CCO)CC1)Nc1ccc(-c2cccc3c(=O)cc(N4CCOCC4)oc23)c2sc3ccccc3c12 | 8.4 | 2 | logD [1]: 2.7; EC50 [2]: 109 nM; fraction unbound [4]: 0.098; IC50 [5]: > 10 µM; IC50 [6]: > 10 µM; IC50 [7]: > 10 µM; solubility [8]: 154 µM (≈ 92.2 µg/mL); IC50 [10]: > 10 µM; IC50 [12]: > 10 µM; IC50 [13]: > 30 µM
5 | 26 nM | O=C(CCN(CCO)CCO)Nc1ccc(-c2cccc3c(=O)cc(N4CCOCC4)oc23)c2sc3ccccc3c12 | 0.8 | 1 | 
6 | 13 nM | CN1CCCC1CCNCCC(=O)Nc1ccc(-c2cccc3c(=O)cc(N4CCOCC4)oc23)c2sc3ccccc3c12 (stereo not given) | 1.2 | 1.3 | 
7 | 20 nM | O=c1cc(N2CCOCC2)oc2c(-c3ccc(OCCN4CCCCC4)c4c3sc3ccccc34)cccc12 | 3.5 | 1.4 | 
8 | 57 nM | CN(C)CCN(C)CC(=O)Nc1ccc(-c2cccc3c(=O)cc(N4CCOCC4)oc23)c2sc3ccccc3c12 | 5.7 | 1.1 | 
9 | 12 nM | O=C(CCNCc1ccncc1)Nc1ccc(-c2cccc3c(=O)cc(N4CCOCC4)oc23)c2sc3ccccc3c12 | 2.6 | 1.1 | 
10 | 19 nM | COCCN1CCN(CCC(=O)Nc2ccc(-c3cccc4c(=O)cc(N5CCOCC5)oc34)c3sc4ccccc4c23)CC1 | 3.5 | 1.3 | 
11 | 30 nM | O=C(CCN1CCN(c2ccc(F)cc2)CC1)Nc1ccc(-c2cccc3c(=O)cc(N4CCOCC4)oc23)c2sc3ccccc3c12 | 3.8 | 1.5 | 
12 | 6 nM | O=C(CCNCCN1CCOCC1)Nc1ccc(-c2cccc3c(=O)cc(N4CCOCC4)oc23)c2sc3ccccc3c12 | 1.9 | 1.3 | 
13 |  | CCN1CCN(CC(=O)Nc2ccc(-c3cccc4c(=O)cc(N5CCOCC5)oc34)c3sc4ccccc4c23)CC1 |  |  | logD [1]: 3.05; EC50 [2]: 136 nM; IC50 [14]: 0.5 nM; IC50 [15]: > 10 µM; inhibition [21]: 44%; IC50 [16]: 10000 nM; fraction unbound [4]: 0.036; IC50 [22]: > 25 µM; IC50 [5]: > 10 µM; IC50 [6]: > 10 µM; IC50 [7]: > 10 µM; IC50 [23]: 4 nM; IC50 [18]: > 10 µM; solubility [8]: 161 µM (≈ 93.8 µg/mL); IC50 [10]: > 10 µM; IC50 [19]: < 0.1 nM; IC50 [20]: 590 nM; IC50 [12]: > 10 µM
14 | 11 nM | O=C(CN1CCOCC1)Nc1ccc(-c2cccc3c(=O)cc(N4CCOCC4)oc23)c2sc3ccccc3c12 | 12.8 | 3.9 | 
15 | 18 nM | O=C(CCN1CCN(c2ncccn2)CC1)Nc1ccc(-c2cccc3c(=O)cc(N4CCOCC4)oc23)c2sc3ccccc3c12 | 7.1 | 1.6 | 
16 | 10 nM | O=C(CCNCCO)Nc1ccc(-c2cccc3c(=O)cc(N4CCOCC4)oc23)c2sc3ccccc3c12 | 0.9 | 0.9 | 
17 | 8 nM | NCCC(=O)Nc1ccc(-c2cccc3c(=O)cc(N4CCOCC4)oc23)c2sc3ccccc3c12 | 1.4 | 1.1 | 
18 | 29 nM | O=C(CCN1CCN(CCOCCO)CC1)Nc1ccc(-c2cccc3c(=O)cc(N4CCOCC4)oc23)c2sc3ccccc3c12 | 1 | 1.1 | 
19 | 7 nM | O=c1cc(N2CCOCC2)oc2c(-c3ccc(OCCNCCN4CCOCC4)c4c3sc3ccccc34)cccc12 | 10.1 | 1.4 | 
20 | 7 nM | COCCNCC(=O)Nc1ccc(-c2cccc3c(=O)cc(N4CCOCC4)oc23)c2sc3ccccc3c12 | 5.9 | 1.2 | 
21 | 51 nM | O=C(CN1CCCCCC1)Nc1ccc(-c2cccc3c(=O)cc(N4CCOCC4)oc23)c2sc3ccccc3c12 | 3.9 | 1.3 | 
22 | 24 nM | O=C(CN1CCNCC1)Nc1ccc(-c2cccc3c(=O)cc(N4CCOCC4)oc23)c2sc3ccccc3c12 | 5 | 1.4 | 
23 |  | O=c1cc(N2CCOCC2)oc2c(-c3ccccc3)cccc12 [LY-294002] |  |  | IC50 [15]: > 10 µM; IC50 [16]: 2800 nM; IC50 [18]: > 10 µM; IC50 [19]: 220 nM
24 | 41 nM | O=C(CCN1CCOCC1)Nc1ccc(-c2cccc3c(=O)cc(N4CCOCC4)oc23)c2sc3ccccc3c12 | 6.1 | 2 | 
